An excerpt weighted towards active compounds, which were near 5.1% of everything screened.
STAT3 inh: inhibitors of IL-6 induced STAT3 signaling; hit rate 0.89% among 190,000; U3A cells, IL-6 STAT3-luciferase reporter, luminescence; host cell line lacks STAT1; inhibition, % at 5.5 µM;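 active = inhibition above the mean inhibition across all screened compounds plus 3 SD, cut at about 44% in these data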;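 note: 0% = DMSO only wells and 100% = 100 µM nifuroxazide control wells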
APP 5'UTR act: APP 5'UTR luciferase reporter activation | SH-SY5Y APP 5'UTR luciferase reporter, luminescence; zero percent = DMSO vehicle wells | activation, % at 2 µM | hit rate 1% among 190,000;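 active = activation above a set limit, based on mean plus 3 SD of controls, cut at about 140% in these data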
NF-kB expr up: raises NF-kB expression in human neuronal cells; NF-kB reporter expression; hits give high values; fold change at 12.5 µM; hit rate 1.6% among 190,000; in the data active = fold change above about 3.3
STAT1 act: STAT1 signaling activation. NIH 3T3 STAT1-luciferase reporter, IFN-gamma, luminescence; 100% = IFN-gamma alone, no compound. activation (% of control), % at 5.5 µM. hit rate 2.6% among 200,000. AID 932;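 active = activation above the screen-wide mean activation plus 3 SD, cut at about 130% in these data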;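 note: raw ratio to IFN-gamma control signal so 100% means no change and 0% no light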
STAT3 activator: increases IL-6 driven STAT3 reporter signal; hit rate 0.91% among 190,000; U3A cells, IL-6 STAT3-luciferase reporter, luminescence; 100% = signal with IL-6 EC80 alone; activation (% of control), % at 5.6 µM;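 active = activation above the screen-wide mean of compound activation plus 3 SD, cut at about 130% in these data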;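 note: 0% = background luminescence of wells with medium and substrate only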
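system = STAT3-luciferase reporter U3A cells | reagent = IL-6 stimulus at 33 ng/mL final | timing = 1 h compound pre-exposure, 6 h IL-6 stimulation, 37 °C | measured by = luminescence | evaluation = % activation versus median of IL-6-stimulated wells | control set = IL-6-only wells as 100% reference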
STAT1 inh: reduces IFN-gamma driven STAT1 reporter signal; NIH 3T3 STAT1-luciferase reporter, luminescence; inhibition, % at 5.5 µM; hit rate 0.35% among 200,000; AID 920;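 active = inhibition above a set limit, the mean inhibition across all tested compounds plus 3 SD, cut at about 34% in these data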;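 note: 0% = IFN-gamma with DMSO and 100% = IFN-gamma with 300 µM nifuroxazide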
* = called active by the depositor; . = no result given.

SMILES	STAT3 inh	APP 5'UTR act	NF-kB expr up	STAT1 act	STAT3 activator	STAT1 inh
Cc1ccccc1-c1noc(-c2ccccc2F)n1	1	111	6.8*	139*	105	-42
O=C(NC1CCCC1)c1ccc(CS(=O)(=O)c2ccc(Br)cc2)o1	4	0	0.88	95	105	6
CCOC(=O)CC(NS(=O)(=O)Cc1ccccc1)c1ccc(C)cc1 (stereo unspecified)	2	2	1.1	105	100	-6
CCSc1nnc(Nc2ccc(C)cc2)s1	2	70	3.4*	143*	103	-47
CCOc1ccc(NC(=O)Nc2ccc(Br)cn2)cc1	26	50	1.9	145*	86	-51
O=C(N/N=C/c1cccs1)c1n[nH]c2c1CCC2	24	6	3	130*	79	-33
CCc1ccc2oc(-c3cc(N=Cc4cccc(OC)c4O)ccc3O)nc2c1	41	162*	4.2*	84	70	18
Oc1ccc(-c2csc(NCc3ccco3)n2)cc1	9	24	3.7*	114	97	-16
COC(=O)C1=C(C)N=C2SC(C#N)=C(N)N2C1c1ccc(OCc2ccccc2)cc1 (stereo unspecified)	6	8	0.8	101	102	-1
O=C(Nc1ccc(N2CCN(C(=O)c3ccco3)CC2)cc1)c1cccnc1Cl	9	11	1.2	99	96	0
S=c1[nH]nc(-c2ccccc2)n1/N=C/c1ccc(-c2ccccc2Cl)o1	3	-5	4.5*	99	102	1
COc1ccc(/C=C/C(=O)Nc2ccccc2C(F)(F)F)cc1	-13	19	0.91	137*	111	-43
Fc1ccc(Nc2ccc(-c3ccc(F)cc3)nn2)cc1	10	81	2.7	139*	98	-45
O=C(Nc1sc2c(c1C(=O)O)CCCCC2)c1cccs1	2	174*	1.9	116	102	-21
Cc1cc(C)c2nc3nc(C)c(C)cc3c(N)c2c1	-19	-4	0.84	143*	122	-46
CCCCN1CCc2c([nH]c3c(C)cccc23)C1=O	3	87	3.5*	128	103	-32
N=c1sccn1CC(=O)Nc1cccc(S(=O)(=O)N2CCCCCC2)c1	5	44	1.1	80	97	20
CCN(CC)C(=O)c1sc(NC(=O)c2ccoc2C)c(C(=O)OC)c1C	8	-1	1.1	108	97	-11
COC(=O)c1ccc(N/C=C/C(=O)c2ccc(OC)c(OC)c2)cc1	9	13	1.1	111	99	-12
CCOC(=O)N1CCN(C(=O)c2cc(COc3ccc4ncccc4c3)on2)CC1	56*	-18	0.6	60	54	43*
O=C1c2ccccc2C(=O)N1c1cccc(-c2nc3ccccc3o2)c1	6	28	1	103	99	-4
Cc1sc(NC(=O)c2ccccc2F)c(CN2CCCCC2C)c1C (stereo unspecified)	-4	49	1.7	137*	108	-42
Cc1ccc(-c2nn(-c3ccccc3)cc2CSC(=N)N)cc1	-3	16	4.9*	102	103	-2
O=C(CSc1nnnn1-c1ccccc1)Nc1nsc(-c2ccccc2)n1	3	6	7.9*	98	103	3
Cc1cc(Nc2ncc(Cl)cc2Cl)n(-c2ccccc2C)n1	-11	-4	1	95	111	5
SMILES	STAT3 inh	APP 5'UTR act	NF-kB expr up	STAT1 act	STAT3 activator	STAT1 inh
Nn1c(-c2cccs2)nc2sc3c(c2c1=O)CCCC3	-28	156*	3.9*	142*	128	-45
CC(C)n1nc(C(=O)Nc2nc3ccccc3[nH]2)c2ccccc2c1=O	26	-31	0.5	96	81	4
CC(=O)NNc1ncnc2c1cnn2-c1ccccc1	14	-4	0.95	94	94	7
Cc1ccc2c(c1)nnn2C1CCN(CC(=O)Nc2ccccc2N2CCOCC2)CC1	5	-18	0.46	88	97	13
CN1OC(COC(=O)c2ccccc2)CC1c1ccccc1 (stereo unspecified)	-3	19	1.3	130*	109	-33
CCCCCn1cnc2c(sc3nc4c(cc32)CSC(C)(C)C4)c1=O	-21	91	1.5	138*	125	-42
O=[N+]([O-])c1cccc(C=Nc2cc3c(cc2Br)OCCO3)c1	5	-8	1.1	96	98	4
CC1COC(C)(CC(=O)NN2C(=O)c3ccccc3C2=O)O1 (stereo unspecified)	-1	-16	1.5	96	103	3
COc1ccc(C(=O)NC(=S)N2CCCc3ccccc32)cc1OC	17	8	0.75	103	91	-5
CC1CCCN(C(=S)Nc2ccc(Nc3ccccc3)cc2)C1 (stereo unspecified)	7	80	1.9	136*	98	-41
CCCCOC(=O)Nc1ccc(N2CCOCC2)cc1	-1	65	2	121	102	-23
CCCC(=O)Nc1ccc(Oc2ccc(NC(=O)CCC)cc2)cc1	0	2	1.1	100	102	-5
CC(C)CC(C(=O)O)N1C(=O)[C@@H]2[C@H](C1=O)[C@@H]1C[C@H]2C(Br)C1Br (stereo partly specified)	0	15	1	98	100	2
COc1ccc(-c2csc(Nc3ccc(C)cn3)n2)cc1OC	17	31	1.2	122	89	-24
COc1cc2[nH]c(-c3ccc(C)cc3)cc(=O)c2cc1OC	-11	12	1.1	107	107	-8
c1csc(CSc2nnc3sc4ccccc4n23)c1	-14	43	2.7	132*	114	-35
COc1ccccc1Cn1c(-c2ccco2)nc2nc3ccccc3nc21	12	14	.	116	92	-17
CN(CC(=O)N1CCN(Cc2ccccc2)CC1)S(=O)(=O)c1cccc2nsnc12	-8	15	1	99	111	-1
C=CCSc1nnc(CNC(=O)c2ccc(Cl)cc2)n1CC	12	5	1.6	106	98	-8
O=C1NC(c2ccccn2)Nc2sc3c(c21)CCC3 (stereo unspecified)	6	37	5*	117	97	-19
COc1ccc(CNC(=O)N[C@H](C(=O)O)C(C)C)cc1OC	.	-8	.	.	.	.
CC(C)(C)NC(=O)c1ccc2c(c1)N(CC(=O)N1CCN(c3ccccc3F)CC1)C(=O)C(C)(C)O2	1	11	0.84	97	105	4
O=C(O)C(Cc1ccccc1)N1C(=O)c2ccccc2C1=O (stereo unspecified)	-13	13	0.98	103	108	-3
CS(=O)(=O)N(CC(=O)NCc1ccc2c(c1)OCO2)Cc1ccccc1	2	3	1.1	102	102	-2
CN(C)c1ccc(N=Cc2nc(-c3ccccc3)oc2OC(=O)c2cccc(Cl)c2)cc1	10	135	3.4*	129*	94	-32
